Screens from PubChem BioAssay.
An excerpt weighted towards active compounds, which were near 0.99% of everything screened.
FN deposit inh – inhibitors of fibronectin matrix deposition, primary screen, AH1F cells, Alexa488-fibronectin fluorescence, plate reader; AH1F fibroblasts, overnight; inhibition, % at 12.6 µM; 0.086% of 350,000 active; AID 743247, 2014;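 active = mean inhibition across replicates of 30% or more, regardless of how many single replicates reach that level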;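 note: positive control wells lacked labelled fibronectin entirely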
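Material – AH1F fibroblast monolayer, labelled fibronectin deposition · Reagent – labelled fibronectin 24 nM · Timing – 1 h adhesion, overnight exposure · Measured by – fluorescence at 485 nm excitation, 525 nm emission · Read-out – inhibition of fibronectin deposition signal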
CaV13 ICDI inh – Disruptors of the CACNA1D IQ motif to Ca2+-dependent inactivation inhibitor domain association, primary screening, Förster resonance energy transfer in intact living …. HEK cells, CFP/YFP FRET ICDI-IQ, plate reader, 10 min; percent FRET-ratio fall versus neutral wells. inhibition, % at 12.3 µM. 0.098% of 340,000 active;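 active = mean replicate inhibition of at least 30% and at least 1% of replicates passing that level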;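 note: 0% = median of the neutral control wells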
CASP6 VEID inh – human caspase-6 inhibitors, primary screen, biochemical, VEID-R110 fluorescence, single point, set 2. P55212. purified caspase-6, Z-VEID-R110 cleavage fluorescence. inhibition, % at 12.5 µM. 0.53% of 350,000 active. AID 686996, 2013;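 active = mean inhibition across replicates at least about 35%, with every replicate also reaching that limit, limit read from the data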;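 note: 0% = median of neutral control wells and 100% = no fluorescence left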
NPR2 activator – human GC-B receptor activators, primary screen, HEK293 GC-B cells, cGMP TR-FRET, EC30 CNP | Atrial natriuretic peptide receptor 2 (Homo sapiens), P20594 | 0% at EC30 CNP, 100% saturating CNP | activation, % at 10 µM | 0.11% of 370,000 active;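 active = activation at 10 µM reaching about 35% in either raw or pattern-adjusted values, limit read from the data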
NSD2 inh – NSD2 histone methyltransferase inhibitors, primary screen, biochemical, AlphaScreen, single concentration, set 2; NSD2 peptide methylation, 120 min; 0.54% of 310,000 active; Histone-lysine N-methyltransferase NSD2 (Homo sapiens), O96028; inhibition, % at 12.5 µM; AID 743445, 2014; in the data active = inhibition above about 50%
GC-A act – GC-A stimulated cGMP production enhancers – HEK293 GC-A cells, cGMP TR-FRET, EC30 ANP, primary screen; AID 1671463, 2021; 0.14% of 370,000 active; 0% at EC30 ANP, 100% saturating ANP; Atrial natriuretic peptide receptor 1 (Homo sapiens), P16066; activation, % at 10 µM; in the data active = activation above about 40%
* hit, by the source's call; nt = not tested or not shown.

SMILES	FN deposit inh	CaV13 ICDI inh	CASP6 VEID inh	NPR2 activator	NSD2 inh	GC-A act
S=C(c1ccc(-c2cc(Cl)ccc2Cl)o1)N1CCCCC1	1.3	-4.0	nt	14.3	-0.8	2.0
CN(C)c1ccc(C(CNC(=O)c2ccc(Br)o2)N2CCCC2)cc1 (stereo unspecified)	nt	nt	nt	nt	6.3	nt
CC(C)n1c2ccccc2c2cc([N+](=O)[O-])ccc21	5.6	-30.5	1.8	32.7	-0.1	27.0
Cc1cc(SCC(=O)c2ccc(O)c(O)c2)n2nc(C)c(-c3ccccc3)c2n1	-11.4	-2.3	39.4*	3.3	10.7	-0.9
CC(C)c1ccc(Nc2nnc(SC3CCOC3=O)s2)cc1 (stereo unspecified)	6.4	-4.6	1.0	13.7	-1.0	65.4*
O=C(O)CCCCN1C(=O)/C(=C\c2ccc(OCc3ccccc3)c(OCc3ccccc3)c2)SC1=S	5.2	-8.0	71.8*	-10.7	6.1	-5.8
CN(C1=C(N2CCCCC2)C(=O)c2ccccc2C1=O)c1ccccc1	-4.9	-5.5	nt	3.4	-0.1	-19.0
COc1ccc(COc2cc(-c3cccc(OC)c3)nc3ccc(NC(=O)c4ccc(Cl)cc4)cc23)cc1	16.3	-4.2	-2.2	11.6	nt	11.9
COc1cccc(CN2CCN(C(=O)c3ccc(-c4ccccc4)cc3)CC2)c1OC	32.3*	1.0	4.2	6.4	0.6	0.4
C[C@H](CO)N1C[C@H](C)[C@H](CN(C)C(=O)Cc2ccccn2)Oc2cc(-c3cccc(C(=O)N(C)C)c3)ccc2S1(=O)=O	-0.9	nt	0.0	nt	nt	nt
O=C(CSc1n[nH]c(-c2ccco2)n1)Nc1ccccc1F	1.9	-2.7	46.5*	6.8	1.9	0.0
C/C(=N\NC(=O)c1cc(O)cc(O)c1)c1ccc(NC(=O)Cc2ccccc2)cc1	-2.6	-11.8	71.3*	-5.4	nt	1.1
COc1cccc(CN2CCCCN3[C@H](CO)[C@@H](c4ccc(C#Cc5cccnc5)cc4)[C@H]3C2)c1	nt	nt	-1.6	nt	nt	nt
Cc1noc(C)c1NC(=O)Nc1ccc2c(c1)CC(=O)N([C@H](C)CO)C[C@@H](C)[C@H](CN(C)S(=O)(=O)c1c(C)noc1C)O2	-3.2	nt	-2.4	nt	nt	nt
Oc1ccc(/C=N/n2c(-c3ccccc3)n[nH]c2=S)cc1Br	5.1	11.3	51.9*	-2.5	4.0	-2.9
C[C@H](CO)N1C[C@H](C)[C@@H](CN(C)C(=O)Nc2ccc(F)cc2)Oc2ncc(C#C[C@@H](C)O)cc2C1=O	-4.8	nt	-2.5	nt	nt	nt
O=C1NC[C@H](CCCCN2CCN(CCc3ccccc3)C(=O)C2=O)N(CCc2ccc(O)cc2)C1=O	0.3	-4.6	-1.4	3.5	nt	3.5
O=C(NN1C(=O)/C(=C/C=C/c2ccco2)SC1=S)c1ccccc1O	-1.2	-3.1	92.1*	-1.3	nt	-8.2
Nc1cc(N)cc(C(=O)c2ccccc2)c1	-15.3	-5.0	36.4*	-3.4	44.5	2.8
CCCOc1ccc(N)cc1N	nt	-1.5	nt	-2.5	67.9*	-3.5
COc1ccc2nc3c(cc2c1)c(NC(=O)c1cccs1)nn3CC(C)C	nt	56.0*	nt	7.8	-10.8	5.1
CCCOc1cc(N)ccc1C(=O)OCCN(CC)CC	-4.2	-4.6	-15.5	2.0	nt	2.0
Cc1ccc(-c2csc(NS(=O)(=O)c3cccc(F)c3)n2)o1	0.4	-6.6	40.7*	2.9	28.2	2.9
C[C@@H]1CN([C@H](C)CO)C(=O)c2cc(C#Cc3ccccc3F)cnc2O[C@H]1CN(C)C	nt	nt	1.8	nt	nt	nt
COCC(=O)Nc1ccc2c(c1)C(=O)N(C)[C@H]1CC[C@H](CC(=O)NCc3ccccc3Cl)O[C@H]1CO2	1.8	nt	nt	nt	nt	nt
Cc1cc(=O)[nH]c(SCC(=O)c2ccc(O)c(O)c2)n1	1.5	-5.8	36.3*	0.7	24.5	3.7
